Measurements from ChEMBL document CHEMBL1142097, “EthA, a common activator of thiocarbamide-containing drugs acting on different mycobacterial targets” (Antimicrob Agents Chemother, 2007).
≈ marks a conversion by molar mass, not a printed value. Calls of active or inactive are those of the source. The calls are words filed in the database; no cut-off is given here.

Key:
[1] = Antimycobacterial activity against Mycobacterium bovis BCG str. Pasteur 1173P2 overexpressing ethA gene; assay type: functional; details: Mycobacterium tuberculosis variant bovis BCG
Method in brief: (§1)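 Agar MIC on Middlebrook 7H9 or 7H11 with OADC (ADC substituted for isoxyl-type drugs) plus graded drug levels; serial 10-fold dilutions of actively growing culture plated, incubated 37°C for 10–14 days; MIC = lowest concentration blocking 99% of growth. Recombinant Pasteur strains selected with 25 μg/ml kanamycin; ethR::hyg mutant carries a hygromycin-marked transposon in ethR.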

[2] = Antimycobacterial activity against Mycobacterium bovis BCG str. Pasteur 1173P2 overexpressing ethR gene; assay type: functional; details: Mycobacterium tuberculosis variant bovis BCG; method in brief: as §1
[3] = test system: Mycobacterium tuberculosis; assay: Antimycobacterial activity against Mycobacterium bovis BCG NCTC 5692; assay type: functional; details: Mycobacterium tuberculosis variant bovis BCG; method in brief: as §1
[4] = test system: Mycobacterium tuberculosis; assay: Antimycobacterial activity against Mycobacterium bovis BCG NCTC 5692 with ethR-knockout mutant; assay type: functional, variant bovis BCG; method in brief: as §1
[5] = test system: Mycobacterium tuberculosis; assay: Inhibition of oleic acid synthesis in Mycobacterium bovis BCG NCTC 5692 assessed as incorporation of [2-14C]acetate; assay type: functional, organism-based; details: variant bovis BCG
Method in brief: (§2)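 Mid-log cultures in Sauton medium exposed to graded drug concentrations (μg/ml) for 16 h at 37°C, then pulsed with 1 μCi/ml [2-14C]acetate for 8 h at 37°C. Cells PBS-washed, hydrolysed with 15% tetrabutylammonium hydroxide at 100°C overnight, methylated with CH3I in CH2Cl2; fatty and mycolic acid methyl esters resolved by TLC and autoradiographed.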

[6] = test system: Mycobacterium tuberculosis; assay: Inhibition of mycolic acid synthesis in Mycobacterium bovis BCG NCTC 5692 assessed as incorporation of [2-14C]acetate; assay type: functional, organism-based; details: variant bovis BCG; method in brief: as §2
[7] = test system: Mycobacterium tuberculosis; assay: Inhibition of oleic acid synthesis in Mycobacterium bovis BCG NCTC 5692 with ethR-knockout mutant assessed as incorporation of [2-14C]acetate; assay type: functional, organism-based; details: variant bovis BCG; method in brief: as §2
[8] = test system: Mycobacterium tuberculosis; assay: Inhibition of mycolic acid synthesis in Mycobacterium bovis BCG NCTC 5692 with ethR-knockout mutant assessed as incorporation of [2-14C]acetate; assay type: functional, organism-based; details: variant bovis BCG; method in brief: as §2

Row | Compound | MIC [1] | MIC [2] | MIC [3] | MIC [4] | Activity [5] | Activity [6] | Activity [7] | Activity [8]
1 | NC(=S)N/N=C/c1cccnc1 [NICOTHIAZONE] | 10 µg/mL (≈ 55.5 µM) | 75 µg/mL (≈ 416 µM) | 25 µg/mL (≈ 139 µM) | 5 µg/mL (≈ 27.7 µM) | – | – | – | –
2 | CC(C)CCOc1ccc(NC(=S)Nc2ccc(OCCC(C)C)cc2)cc1 [TIOCARLIDE] | 0.1 µg/mL (≈ 0.25 µM) | 0.25 µg/mL (≈ 0.624 µM) | 1 µg/mL (≈ 2.5 µM) | 0.5 µg/mL (≈ 1.25 µM) | Active | Active | Active | –
3 | CCc1cc(C(N)=S)ccn1 [ETHIONAMIDE] | 0.25 µg/mL (≈ 1.5 µM) | 10 µg/mL (≈ 60.2 µM) | 5 µg/mL (≈ 30.1 µM) | 0.5 µg/mL (≈ 3.01 µM) | – | – | – | Active
4 | CC(=O)Nc1ccc(/C=N/NC(N)=S)cc1 [AMITHIOZONE] | 0.25 µg/mL (≈ 1.06 µM) | 2.5 µg/mL (≈ 10.6 µM) | 2.5 µg/mL (≈ 10.6 µM) | 0.25 µg/mL (≈ 1.06 µM) | inactive | Active | – | Active
5 | CC(C)CCSc1ccc(NC(=S)Nc2ccc(SCCC(C)C)cc2)cc1 | 5 µg/mL (≈ 11.6 µM) | 40 µg/mL (≈ 92.4 µM) | 25 µg/mL (≈ 57.8 µM) | 2.5 µg/mL (≈ 5.78 µM) | – | – | Active | Active
6 | COc1ccc(/C(C)=N/NC(N)=S)cc1 | 0.25 µg/mL (≈ 1.12 µM) | 0.5 µg/mL (≈ 2.24 µM) | 2.5 µg/mL (≈ 11.2 µM) | 0.25 µg/mL (≈ 1.12 µM) | – | – | – | –
